For 12 molecules, viability, differential viability (reversal) and inhibition results are on record in PubChem BioAssay.

Test [1] in a line: reduced viability of SK-BR-3 breast cancer cells – cell-based, 24 h, human, pilot screen (AID 572).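 Further: compound exposure lasted between 18 and 24 h rather than exactly 24 h; 100% = carrier-treated control wells.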 The note with it: SK-BR-3 viability, CellTiter-Glo luminescence, at 10 µM, stronger effect = lower value. For orientation: Cellular ATP, detected with luciferase, serves as a proxy for viable cell number.
Test [2] can be described thus: HUVEC growth inhibition – cell-based, human, primary screen (AID 575;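 active means viability at or below 30% in both replicate assays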;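 further: 100% = median of untreated cell wells with 0.1% DMSO on each plate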). The note with it: HUVEC proliferation, CellTiter-Glo luminescence, 72 h; at 10 µM; stronger effect = lower value. In a few lines:
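Timing: 72 h treatment at 37 °C; material: HUVEC primary cells; technique: CellTiter-Glo luminescence measuring cellular ATP; controls: vehicle and MePR control wells; measure: percent of median DMSO-control luminescence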

The nature of test [3]: H69AR cell proliferation blockers – human, duplicate replicates, primary screen (AID 580;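 active means viability at or under a set limit in both replicates, limit being median viability minus 3 SD, cut at about 48% in these data, passing the limit was not always enough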;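 further: 100% = mean luminescence of untreated wells and 0% = no signal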). The conditions noted are these: H69AR lung tumor cells viability, ATP luminescence, 72 h; at 10 µM; stronger effect = lower value.
Test [4] in a line: MRP1 drug-resistance reversers in H69AR cells – cell-based, doxorubicin co-treatment, pilot screen (AID 601;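 active means viability loss from added drug above about 55%, and viability with drug at most 40%, in both replicates, limit read from the data, passing the limit was not always enough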). The conditions noted are these: CellTiter-Glo, 72 h, at 10 µM; for differential viability (reversal): stronger effect = higher value.
A short description of test [5]: yeast transport mutant growth inhibition pilot in 384-well plates, post-Golgi transport modulator project (AID 636; in the data active means inhibition above about 31%). The note with it: absorbance 615 nm, about 18 h, stronger effect = higher value.
The nature of test [6]: growth suppression of yeast trafficking mutant, preliminary HTS, modulators of trafficking downstream of Golgi apparatus project, 1536-format plate, OD 615 nm (AID 637; in the data active means inhibition above about 30%). The note with it: yeast transport mutant growth, absorbance 615 nm, 18 h; stronger effect = higher value.
Where [7] appears, read: H69AR cells + 2 uM doxorubicin, measured here: viability with 2 uM doxorubicin, stronger effect = lower value.
The mark [8] stands for this setting: H69AR cells, compound alone cytotoxicity.

Active and inactive are the calls of the source.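 How the source made its calls, unless noted: active means viability at or below 10% of carrier control in both of two separate runs; inconclusive means viability at or below 10% in only one of the two runs; inactive means the rest.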

A word on the viability: it is a read-out of living cells in per cent, often relative to untreated cells. By inhibition is commonly meant the relative decrease from the control value, in per cent. For `Cc1cc(C)nc(-n2nc(C)cc2NC(=O)c2ccc(Br)o2)n1`, the viability in test [1] is 108% (inactive); in test [2], 87.4% (inactive); in test [3] it was 71.9% (inactive); in test [4] (setting [7]), 83.3%; in test [4] (setting [8]), 71.9%. Besides, in test [4] (H69AR cells + 2 uM doxorubicin), the differential viability (reversal) was -11.4% (inactive). Also, the inhibition in test [5] is -3.73% (inactive); in test [6], 5.27% (inactive).
For the molecule `CC(=O)SCCC(=O)Nc1ccccc1`, the viability in test [1] is 88% (inactive); in test [2], 87.2% (inactive); in test [3], 92.5% (inactive); in test [4] (setting [7]), 87.3%; in test [4] (setting [8]) it was 92.5%. Moreover, the differential viability (reversal) in test [4] (H69AR cells + 2 uM doxorubicin) is 5.22% (inactive). The results for the inhibition in test [5] and in test [6] were -7.12% (inactive) and 0.81% (inactive), respectively.
In the case of `CCOc1ccccc1N1CC(O)=C(c2nc3ccccc3s2)C1=N`, the viability in test [1] was 97% (inactive); in test [2], 49.4% (inactive); in test [3] it was 14.5% (active); in test [4] (setting [7]) it was 60.2%; in test [4] (setting [8]), 14.5%. Also, the differential viability (reversal) in test [4] (H69AR cells + 2 uM doxorubicin) is -45.7% (inactive). Moreover, the inhibition is 1.47% (inactive) in test [5] and 2.36% (inactive) in test [6].
Regarding `O=C(Nc1nnc(SCC(=O)N2CCCCC2)s1)C1CCCCC1`, the viability was 81% (inactive) in test [1]; 103% (inactive) in test [2]; 101% (inactive) in test [3]; 88.8% in test [4] (setting [7]); 101% in test [4] (setting [8]). In test [4] (H69AR cells + 2 uM doxorubicin), the differential viability (reversal) is 12.6% (inactive). Further, the inhibition in test [5] is -2.13% (inactive); in test [6], 0.73% (inactive).
With `CC(C)(C)c1nnc(NC(=O)C2CCN(c3ncccn3)CC2)s1`, the viability in test [1] is 105% (inactive); in test [2], 115% (inactive); in test [3], 101% (inactive); in test [4] (setting [7]), 86.6%; in test [4] (setting [8]) it was 101%. In test [4] (H69AR cells + 2 uM doxorubicin), the differential viability (reversal) was 14.3% (inactive). For the same molecule, the inhibition in test [5] is -4.03% (inactive); in test [6], -0.82% (inactive).
Consider `c1cncc(C2Nc3ccccc3-c3nc4ccccc4n32)c1` (stereo unspecified), for which the viability in test [1] was 90% (inactive); in test [2], 98.1% (inactive); in test [3] it was 78.7% (inactive); in test [4] (setting [7]) it was 90.9%; in test [4] (setting [8]), 78.7%. Moreover, the differential viability (reversal) in test [4] (H69AR cells + 2 uM doxorubicin) was -12.2% (inactive). For the same molecule, the inhibition was -2.53% (inactive) in test [5] and 0.91% (inactive) in test [6].
For the molecule `CCOC(=O)c1cc2c(=O)n3cccc(C)c3nc2n(CC2CCCO2)c1=NC(C)=O` (stereo unspecified), the viability in test [1] was 94% (inactive); in test [2], 109% (inactive); in test [3], 81.3% (inactive); in test [4] (setting [7]) it was 19.6%; in test [4] (setting [8]) it was 81.3%. Also, the differential viability (reversal) in test [4] (H69AR cells + 2 uM doxorubicin) was 61.6% (active). Moreover, the inhibition in test [5] is -5.14% (inactive); in test [6], 0.91% (inactive).
On to `CC1CCN(CCCNC(=O)c2coc3nc4ccccc4nc23)CC1`, for which the viability in test [1] is 148% (inactive); in test [2], 90.6% (inactive); in test [3] it was 92.9% (inactive); in test [4] (setting [7]), 99.3%; in test [4] (setting [8]), 92.9%. The differential viability (reversal) in test [4] (H69AR cells + 2 uM doxorubicin) is -6.4% (inactive). Moreover, the inhibition in test [5] is -2.73% (inactive); in test [6], -2.13% (inactive).
Take `CC(C)(C#N)Nn1cnnc1`: the viability was 135% (inactive) in test [1]; 104% (inactive) in test [2]; 85.9% (inactive) in test [3]; 90.7% in test [4] (setting [7]); 85.9% in test [4] (setting [8]). In test [4] (H69AR cells + 2 uM doxorubicin), the differential viability (reversal) was -4.76% (inactive). Besides, the inhibition is -4.73% (inactive) in test [5] and 4.18% (inactive) in test [6].
Take `CC(=O)c1n[nH]nc1NC(=O)c1ccccc1`: the viability in test [1] is 120% (inactive); in test [2] it was 97.6% (inactive); in test [3], 89.9% (inactive); in test [4] (setting [7]), 96.6%; in test [4] (setting [8]), 89.9%. For the same molecule, the differential viability (reversal) in test [4] (H69AR cells + 2 uM doxorubicin) is -6.65% (inactive). Moreover, the inhibition in test [5] was -1.69% (inactive); in test [6] it was 0.16% (inactive).
`Nn1c(SCC(=O)NC2CCCCC2)nnc1-c1ccc(Cl)cc1`: the viability in test [1] is 89% (inactive); in test [2], 104% (inactive); in test [3], 91.6% (inactive); in test [4] (setting [7]) it was 82.7%; in test [4] (setting [8]), 91.6%. For the same molecule, in test [4] (H69AR cells + 2 uM doxorubicin), the differential viability (reversal) is 8.96% (inactive). The inhibition in test [5] was -6.16% (inactive); in test [6], 3.71% (inactive).
Take `CCOC(=O)C(C)C1(O)c2ccccc2-c2ncccc21` (stereo unspecified): the viability in test [1] was 91% (inactive); in test [2], 98.6% (inactive); in test [3] it was 102% (inactive); in test [4] (setting [7]), 88.6%; in test [4] (setting [8]), 102%. Moreover, the differential viability (reversal) in test [4] (H69AR cells + 2 uM doxorubicin) was 13% (inactive). In addition, the inhibition is -5.81% (inactive) in test [5] and 1.27% (inactive) in test [6].
